Bioassay records (PubChem)
Wnt bcat act – activators of Wnt/beta-catenin signaling; Wnt/beta-catenin reporter cell assay, activator, plate reader; activation, % at 9.35 µM; hit rate 1.2% among 300,000; in the data active = activation above about 30%, passing the limit was not always enough
Cneo AK release – Cryptococcus neoformans lysis via adenylate kinase release; lysis activity, % at 15 µM; hit rate 0.2% among 360,000; C. neoformans lysis, adenylate kinase release luminescence, 4 h; normalised: neutral wells 0, clomiphene wells 100;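 active = mean lysis activity across replicates of at least 80%, whatever share of replicates individually reach that level; inactive = mean lysis activity below 80%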
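Signal: Adenylate kinase release luminescence | Assay system: Log-phase Cryptococcus neoformans yeast cells | Input: Cells at 5 × 10^6 per mL | Buffer or medium: Fresh YPD growth medium | Compound: Single dose | Schedule: Static 4 h at 37 °C with compound, 1 h detection | Controls: Clomiphene | Read-out: Luminescence rise reflecting yeast cell lysis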
esBAF inh – blocks esBAF chromatin remodeling in mouse ES cells | AID 602393 | hit rate 2% among 350,000 | reporter increase, % at 12.5 µM | Bmi1-luciferase knock-in reporter, 24 h; 100% = twice the neutral-well signal; in the data active = activation above about 40%;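 also: a rise in the Bmi1 reporter signal indicates esBAF inhibition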
ERAP1 inh – inhibitors of human ERAP1 aminopeptidase; Q9NZ08; recombinant ERAP1, Leu-AMC fluorescence, 60 min; inhibition, % at 10.7 µM; hit rate 0.15% among 340,000;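 active = mean replicate inhibition of at least 30%, or all replicates individually reaching that 30% level; inactive = mean below 30% and not every replicate reaching it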
Target sequence (Q9NZ08 whole entry, looked up): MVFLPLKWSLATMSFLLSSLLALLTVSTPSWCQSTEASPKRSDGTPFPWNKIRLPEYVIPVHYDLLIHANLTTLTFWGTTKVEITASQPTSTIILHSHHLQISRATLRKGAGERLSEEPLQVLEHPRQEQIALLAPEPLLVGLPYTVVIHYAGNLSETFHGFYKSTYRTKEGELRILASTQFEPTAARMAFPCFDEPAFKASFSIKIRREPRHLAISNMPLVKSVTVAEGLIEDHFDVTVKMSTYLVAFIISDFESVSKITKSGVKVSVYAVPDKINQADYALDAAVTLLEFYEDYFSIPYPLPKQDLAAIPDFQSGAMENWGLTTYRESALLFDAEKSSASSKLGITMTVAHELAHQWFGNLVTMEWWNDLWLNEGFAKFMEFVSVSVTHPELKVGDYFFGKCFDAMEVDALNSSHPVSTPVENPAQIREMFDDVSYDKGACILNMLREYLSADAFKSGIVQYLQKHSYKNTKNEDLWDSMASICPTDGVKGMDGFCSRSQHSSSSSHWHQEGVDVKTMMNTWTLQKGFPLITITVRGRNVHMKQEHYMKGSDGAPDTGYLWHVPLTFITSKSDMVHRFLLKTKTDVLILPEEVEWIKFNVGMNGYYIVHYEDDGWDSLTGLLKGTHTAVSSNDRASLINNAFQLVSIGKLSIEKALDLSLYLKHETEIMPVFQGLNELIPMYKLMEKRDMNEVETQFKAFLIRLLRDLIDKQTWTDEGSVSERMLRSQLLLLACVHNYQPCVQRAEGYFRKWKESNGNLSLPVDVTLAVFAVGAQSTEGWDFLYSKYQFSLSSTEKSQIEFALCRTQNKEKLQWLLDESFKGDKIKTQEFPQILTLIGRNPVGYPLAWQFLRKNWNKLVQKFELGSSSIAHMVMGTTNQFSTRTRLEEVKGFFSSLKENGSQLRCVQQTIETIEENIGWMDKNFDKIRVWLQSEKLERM
MITF TRPM1 HTS – increases MITF-driven TRPM1 promoter luciferase signal. SK-MEL-5 TRPM1-promoter luciferase, 24 h; % of positive control, neutral wells = 0. activation, % at 12.5 µM. hit rate 0.75% among 300,000;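 active = mean activation of at least 80% with every replicate also reaching 80%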
Env fusion inh – blocks HIV Env-driven cell-cell fusion. inhibition, % at 12.3 µM. HeLa-JRFL Env/CEM21 cell fusion, luciferase. hit rate 1.1% among 360,000;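 active = mean replicate inhibition score of at least 50 and every replicate individually at or above 50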
Numbers stand for hits; n = inactive; x = no result shown; [ ] = another dose, or the depositor's remark. The list is not random: actives were taken first. Their share in the collection is about 3.5%.

SMILES | Wnt bcat act | Cneo AK release | esBAF inh | ERAP1 inh | MITF TRPM1 HTS | Env fusion inh
O=C(O)CC1=C(O)C(=O)N(c2ccccc2)C1c1ccc(Cl)cc1 (stereo unspecified) | n | n | n | x | n | x
COc1ccc(-c2ccc3c(c2)O/C(=C\c2ccsc2)C3=O)cn1 | n | n | 45 | n | n | n
COc1ccc(S(=O)(=O)N(C)C[C@H]2Oc3cc(C4=CCCC4)ccc3S(=O)(=O)N([C@@H](C)CO)C[C@H]2C)cc1 | x | n | n | n | x | 69[16.7 µM]
O=C(NC1CCCC1)C(c1ccccc1)n1c(Cc2cc(F)cc(F)c2)nc2ccccc21 (stereo unspecified) | n | x | x | n | x | 71
CNC(=O)C[C@@H]1CC[C@@H]2[C@H](COc3ccc(NC(=O)Nc4c(C)noc4C)cc3C(=O)N2C)O1 | x | n | n | x | x | n
Cc1ccc(-c2ccc(=O)[nH]n2)cc1 | x | x | n | x | n | 56
CC(O)CNCc1ccccc1C(F)(F)F (stereo unspecified) | 41 | n | n | n | n | n
C[C@@H]1CN([C@@H](C)CO)C(=O)CCCn2cc(nn2)CO[C@@H]1CN(C)C(=O)c1cc(-c2ccccc2)on1 | x | x | n | x | x | x
CC(C)c1cn(CC[C@@H]2CC[C@H](NS(=O)(=O)Cc3ccccc3)[C@H](CO)O2)nn1 | x | n | n | n | x | n
O=C(Nc1ccccc1Cl)c1ccc2c(=O)n3c(nc2c1)CCC3 | 51 | n | n | n | n | n
Cc1cc(C)n2nc(-c3ccc(Cl)cc3)cc2n1 | 34 | n | n | n | n | n
C[C@H]1CCCCO[C@H](CN(C)C(=O)CCC(F)(F)F)[C@@H](C)CN([C@@H](C)CO)C(=O)c2cc(NC(=O)CCC(F)(F)F)ccc2O1 | x | n | n | n | x | n
Cc1ccc(S(=O)(=O)NC(=O)Nc2ccc(N(C)C)cc2)cc1 | n | n | n | n | n | n
C[C@@H]1CN([C@H](C)CO)C(=O)c2cc(NC(=O)CCCCCC(=O)Nc3ccccc3N)ccc2O[C@@H]1CN(C)C(=O)Nc1ccc(F)cc1 | x | x | x | n | x | x
COc1ccc(NC(=O)N(C)C[C@@H]2Oc3c(NC(=O)c4cc(C)nn4C)cccc3C(=O)N([C@H](C)CO)C[C@H]2C)cc1 | x | n | n | n | x | n
O=C1/C(=C\c2ccccc2)CCc2c1[nH]c1ccccc21 | 39 | n | n | x | n | n
COCC(=O)N1[C@H](CO)[C@@H](c2ccccc2)[C@@H]1CNC(=O)c1ccccn1 | x | n | n | n | x | x
CCN(CC)CC(C)(C)C(=O)/C=C/c1ccc(/C=C/C(=O)C(C)(C)CN(CC)CC)cc1 | n | x | x | n | n | 55
CCNC(=O)C[C@H]1CC[C@H](NC(=O)NC2CCCCC2)[C@@H](CO)O1 | x | 107 | n | n | x | n
COc1ccc(C(=O)NCc2ccccc2CN2CCCC2)cc1S(=O)(=O)N1CCOCC1 | n | n | n | n | n | 62
CC(=O)c1cccc(OCc2cc(C(=O)N(C)C(C)c3ccccn3)no2)c1 (stereo unspecified) | n | n | n | n | n | n
Cc1ccc(NC(=O)CNC(=O)c2ccco2)cc1 | n | n | 42 | n | n | n
N#Cc1ccccc1OCC(=O)NC(=O)NCc1ccccc1 | n | x | x | n | n | n
CCOc1ccc(C(=O)O/N=C(\N)c2ccccn2)cc1 | n | n | n | n | x | 63.3
c1ccc(-c2nc(-c3ccncc3)no2)cc1 | x | n | n | x | n | x
SMILES | Wnt bcat act | Cneo AK release | esBAF inh | ERAP1 inh | MITF TRPM1 HTS | Env fusion inh
C[C@@H]1CN([C@@H](C)CO)C(=O)c2cc(NS(=O)(=O)c3cn(C)cn3)ccc2O[C@@H](C)CCCCO[C@H]1CN(C)C(=O)Cc1ccccc1 | x | n | n | n | x | n
O=C1NN=C2CCCCCCCCCCC12 (stereo unspecified) | n | n | n | n | x | 58
CCS(=O)(=O)c1ccc(N=Nc2ccc(O)c3ncccc23)c(OC)c1 | n | x | x | n | n | 66
C[C@H](CO)N1C[C@H](C)[C@H](CN(C)CC2CC2)Oc2ccc(NC(=O)C3CCCCC3)cc2CC1=O | x | n | n | n | x | n
C[C@H](CO)N1C[C@H](C)[C@H](CN(C)C(=O)Nc2ccc(C(F)(F)F)cc2)Oc2ccc(NC(=O)C3CCCCC3)cc2C1=O | x | n | n | n | x | n
C[C@@H]1CN([C@@H](C)CO)C(=O)c2cc(NC(=O)Nc3cccc4ccccc34)ccc2O[C@@H](C)CCCCO[C@@H]1CN(C)S(=O)(=O)c1cccs1 | x | n | n | x | x | n
O=C(Nc1ccc(SC(F)F)cc1)c1ccc2c(=O)n3c(nc2c1)CCC3 | n | n | 87 | n | n | n
COc1ccc(-c2coc3c(C(=O)NCc4ccc(C(F)(F)F)cc4)cccc23)c(C)c1 | n | n | n | n | x | 67
